Key:
Canis familiaris [1] = test: Diuretic activity in mongrel dog anesthetized with sodium pentobarbital assessed as urine Na+ level at 10 mg/kg, iv measured after 15 to 45 mins post dose (reference value: 4 to 82 uequiv/min); format: functional, Canis lupus familiaris
Canis familiaris [2] = test: Diuretic activity in mongrel dog anesthetized with sodium pentobarbital assessed as urine K+ level at 10 mg/kg, iv measured after 15 to 45 mins post dose (reference value: 5 to 104 uequiv/min); format: functional, Canis lupus familiaris
Canis familiaris [3] = test: Diuretic activity in mongrel dog anesthetized with sodium pentobarbital assessed as urine volume at 10 mg/kg, iv measured after 15 to 45 mins post dose (reference value: 1 to 4 ml/min); format: functional, Canis lupus familiaris
Canis familiaris [4] = test: Diuretic activity in mongrel dog anesthetized with sodium pentobarbital assessed as urine Na+ level at 25 mg/kg, iv measured after 15 to 45 mins post dose (reference value: 4 to 82 uequiv/min); format: functional, Canis lupus familiaris
Canis familiaris [5] = test: Diuretic activity in mongrel dog anesthetized with sodium pentobarbital assessed as urine K+ level at 25 mg/kg, iv measured after 15 to 45 mins post dose (reference value: 5 to 104 uequiv/min); format: functional, Canis lupus familiaris
Canis familiaris [6] = test: Diuretic activity in mongrel dog anesthetized with sodium pentobarbital assessed as urine volume at 25 mg/kg, iv measured after 15 to 45 mins post dose (reference value: 1 to 4 ml/min); format: functional, Canis lupus familiaris
Canis familiaris [7] = test: Diuretic activity in mongrel dog anesthetized with sodium pentobarbital assessed as urine Na+ level at 1 mg/kg, iv measured after 15 to 45 mins post dose (reference value: 4 to 82 uequiv/min); format: functional, Canis lupus familiaris
Canis familiaris [8] = test: Diuretic activity in mongrel dog anesthetized with sodium pentobarbital assessed as urine K+ level at 1 mg/kg, iv measured after 15 to 45 mins post dose (reference value: 5 to 104 uequiv/min); format: functional, Canis lupus familiaris
Canis familiaris [9] = test: Diuretic activity in mongrel dog anesthetized with sodium pentobarbital assessed as urine volume at 1 mg/kg, iv measured after 15 to 45 mins post dose (reference value: 1 to 4 ml/min); format: functional, Canis lupus familiaris
Canis familiaris [10] = test: Diuretic activity in mongrel dog anesthetized with sodium pentobarbital assessed as urine Cl- level at 1 mg/kg, iv measured after 15 to 45 mins post dose (reference value: 2 to 64 uequiv/min); format: functional, Canis lupus familiaris
Canis familiaris [11] = test: Diuretic activity in mongrel dog anesthetized with sodium pentobarbital assessed as urine Cl- level at 10 mg/kg, iv measured after 15 to 45 mins post dose (reference value: 2 to 64 uequiv/min); format: functional, Canis lupus familiaris
Canis familiaris [12] = test: Diuretic activity in mongrel dog […] assessed as urine Na+ level per 6 hrs at 3 mg/kg, po as gelatin capsules relative to control; format: functional, Canis lupus familiaris
Procedure, shortened: (§1)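 Conscious trained female mongrel dogs (8–10 kg), fasted overnight after 100 ml water the day before. On test day 250 ml water orally, then 500 ml 1 h later. Bladder emptied 1 h afterwards and compound or placebo given in gelatin capsules. Voided urine from metabolism cages pooled with catheter urine at 6 h; volume and Na+, K+, Cl− measured; geometric means.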

Canis familiaris [13] = test: Diuretic activity in mongrel dog […] assessed as urine K+ level per 6 hrs at 3 mg/kg, po as gelatin capsules relative to control; format: functional, Canis lupus familiaris; procedure, shortened: as §1
Canis familiaris [14] = test: Diuretic activity in mongrel dog […] assessed as urine Cl- level per 6 hrs at 3 mg/kg, po as gelatin capsules relative to control; format: functional, Canis lupus familiaris; procedure, shortened: as §1
Canis familiaris [15] = test: Diuretic activity in mongrel dog […] assessed as urine volume per 6 hrs at 3 mg/kg, po as gelatin capsules relative to control; format: functional, Canis lupus familiaris; procedure, shortened: as §1
[16] = Half life of the compound in DMF-phosphate buffer at pH 7.4 at 25 degC assessed as SH binding in presence of mercaptoacetic acid; format: physicochemical; conditions: DMF-phosphate buffer with mercaptoacetic acid
Procedure, shortened: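 Minutes for half of a standard amount of compound to react with excess mercaptoacetic acid in DMF-phosphate buffer, pH 7.4, 25°.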

Canis familiaris [17] = test: Diuretic activity in mongrel dog assessed as urine volume per 6 hrs at 1 mg/kg, po as gelatin capsules relative to control
Canis familiaris [18] = test: Diuretic activity in mongrel dog assessed as urine K+ level per 6 hrs at 1 mg/kg, po as gelatin capsules relative to control
Canis familiaris [19] = test: Diuretic activity in mongrel dog assessed as urine Cl- level per 6 hrs at 1 mg/kg, po as gelatin capsules relative to control
Canis familiaris [20] = test: Diuretic activity in mongrel trained conscious dog assessed as urine Na+ level per 6 hrs at 1 mg/kg, po as gelatin capsules relative to control
Canis familiaris [21] = test: Diuretic activity in mongrel dog anesthetized with sodium pentobarbital assessed as urine Na+ level at 0.1 mg/kg, iv measured after 15 to 45 mins post dose (reference value: 4 to 82 uequiv/min); format: functional, Canis lupus familiaris
Canis familiaris [22] = test: Diuretic activity in mongrel dog anesthetized with sodium pentobarbital assessed as urine K+ level at 0.1 mg/kg, iv measured after 15 to 45 mins post dose (reference value: 5 to 104 uequiv/min); format: functional, Canis lupus familiaris
Canis familiaris [23] = test: Diuretic activity in mongrel dog anesthetized with sodium pentobarbital assessed as urine Cl- level at 0.1 mg/kg, iv measured after 15 to 45 mins post dose (reference value: 2 to 64 uequiv/min); format: functional, Canis lupus familiaris
Canis familiaris [24] = test: Diuretic activity in mongrel dog anesthetized with sodium pentobarbital assessed as urine volume at 0.1 mg/kg, iv measured after 15 to 45 mins post dose (reference value: 1 to 4 ml/min); format: functional, Canis lupus familiaris
Canis familiaris [25] = test: Diuretic activity in mongrel dog […] assessed as urine volume per 6 hrs at 1.27 mg/kg, po as gelatin capsules relative to control; format: functional, Canis lupus familiaris; procedure, shortened: as §1
Canis familiaris [26] = test: Diuretic activity in mongrel dog assessed as urine K+ level per 6 hrs at 1.27 mg/kg, po as gelatin capsules relative to control
Canis familiaris [27] = test: Diuretic activity in mongrel dog assessed as urine Na+ level per 6 hrs at 1.27 mg/kg, po as gelatin capsules relative to control
Canis familiaris [28] = test: Diuretic activity in mongrel dog assessed as urine Cl- level per 6 hrs at 1.27 mg/kg, po as gelatin capsules relative to control
Canis familiaris [29] = test: Diuretic activity in mongrel trained conscious dog assessed as urine volume per 6 hrs at 0.4 mg/kg, po as gelatin capsules relative to control
Canis familiaris [30] = test: Diuretic activity in mongrel trained conscious dog assessed as urine K+ level per 6 hrs at 0.4 mg/kg, po as gelatin capsules relative to control
Canis familiaris [31] = test: Diuretic activity in mongrel trained conscious dog assessed as urine Na+ level per 6 hrs at 0.4 mg/kg, po as gelatin capsules relative to control
Canis familiaris [32] = test: Diuretic activity in mongrel trained conscious dog assessed as urine Cl- level per 6 hrs at 0.4 mg/kg, po as gelatin capsules relative to control

## CC(=O)/C(=C\c1ccc(OCC(=O)O)c(Cl)c1Cl)C(=O)c1ccccc1
Canis familiaris [1]
  Activity: 583 uEq/min
Canis familiaris [2]
  Activity: 105 uEq/min
Canis familiaris [3]
  Activity: 6 mL/min

## CC(=O)C(=Cc1cc(Cl)cc(Cl)c1OCC(=O)O)C(C)=O
Canis familiaris [4]
  Activity: 244 uEq/min
Canis familiaris [5]
  Activity: 50 uEq/min
Canis familiaris [6]
  Activity: 3 mL/min

## CC(=O)C(=Cc1ccc(OC(C)C(=O)O)c(Cl)c1Cl)C(C)=O (stereo unspecified)
Canis familiaris [7]
  Activity: 847 uEq/min
Canis familiaris [8]
  Activity: 71 uEq/min
Canis familiaris [9]
  Activity: 8 mL/min

## CC(=O)C(C(C)=O)C(Sc1ccccc1C(=O)O)c1ccc(OCC(=O)O)c(Cl)c1Cl (stereo unspecified)
Canis familiaris [7]
  Activity: 802 uEq/min
Canis familiaris [8]
  Activity: 124 uEq/min
Canis familiaris [10]
  Activity: 913 uEq/min
Canis familiaris [9]
  Activity: 7 mL/min

## O=C(O)COc1ccc(C=C2C(=O)C=CC2=O)c(Cl)c1Cl
Canis familiaris [1]
  Activity: 213 uEq/min
Canis familiaris [2]
  Activity: 94 uEq/min
Canis familiaris [3]
  Activity: 4 mL/min

## CC(=O)C(=Cc1ccc(OCC(=O)O)c(C)c1C)C(C)=O
Canis familiaris [8]
  Activity: 58 uEq/min

## CC(=O)C(Cc1ccc(OCC(=O)O)c(Cl)c1Cl)C(C)=O
Canis familiaris [1]
  Activity: 198 uEq/min
Canis familiaris [2]
  Activity: 35 uEq/min
Canis familiaris [11]
  Activity: 241 uEq/min
Canis familiaris [3]
  Activity: 3 mL/min

## C=C(CC)C(=O)c1ccc(OCC(=O)O)c(Cl)c1Cl [ETHACRYNIC ACID]
Canis familiaris [1]
  Activity: 2989 uEq/min
Canis familiaris [2]
  Activity: 194 uEq/min
Canis familiaris [11]
  Activity: 3324 uEq/min
Canis familiaris [3]
  Activity: 22 mL/min
Canis familiaris [7]
  Activity: 188 uEq/min
Canis familiaris [8]
  Activity: 52 uEq/min
Canis familiaris [10]
  Activity: 244 uEq/min
Canis familiaris [9]
  Activity: 6 mL/min
Canis familiaris [12]
  Activity: 37 milliequivalent
Canis familiaris [13]
  Activity: 7 milliequivalent
Canis familiaris [14]
  Activity: 42 milliequivalent
Canis familiaris [15]
  Activity: 571 mL
[16]
  half-life: < 1 min
Canis familiaris [17]
  Activity: 560 mL
Canis familiaris [18]
  Activity: 5 milliequivalent
Canis familiaris [19]
  Activity: 26 milliequivalent
Canis familiaris [20]
  Activity: 21 milliequivalent

## CC(=O)C(C(C)=O)C(SCC(=O)O)c1ccc(OCC(=O)O)c(Cl)c1Cl (stereo unspecified)
Canis familiaris [7]
  Activity: 1569 uEq/min
Canis familiaris [8]
  Activity: 178 uEq/min
Canis familiaris [10]
  Activity: 1628 uEq/min
Canis familiaris [9]
  Activity: 4 mL/min
Canis familiaris [21]
  Activity: 1424 uEq/min
Canis familiaris [22]
  Activity: 173 uEq/min
Canis familiaris [23]
  Activity: 1991 uEq/min
Canis familiaris [24]
  Activity: 13 mL/min
Canis familiaris [25]
  Activity: 750 mL
Canis familiaris [26]
  Activity: 6 milliequivalent
Canis familiaris [27]
  Activity: 27 milliequivalent
Canis familiaris [28]
  Activity: 34 milliequivalent
Canis familiaris [29]
  Activity: 575 mL
Canis familiaris [30]
  Activity: 3 milliequivalent
Canis familiaris [31]
  Activity: 7 milliequivalent
Canis familiaris [32]
  Activity: 8 milliequivalent

## CC(=O)C(=Cc1ccc(OCC(=O)O)cc1Cl)C(C)=O
Canis familiaris [7]
  Activity: 1318 uEq/min
Canis familiaris [8]
  Activity: 232 uEq/min
Canis familiaris [9]
  Activity: 11 mL/min

## CC(=O)C(=Cc1ccc(OCC(=O)O)cc1)C(C)=O
Canis familiaris [1]
  Activity: 336 uEq/min
Canis familiaris [2]
  Activity: 106 uEq/min
Canis familiaris [3]
  Activity: 4 mL/min

## CC(=O)C(=Cc1ccc(OCC(=O)O)c2ccccc12)C(C)=O
Canis familiaris [7]
  Activity: 393 uEq/min
Canis familiaris [8]
  Activity: 104 uEq/min
Canis familiaris [9]
  Activity: 4 mL/min

## O=C(O)COc1ccc(C=C2C(=O)c3ccccc3C2=O)c(Cl)c1Cl
Canis familiaris [1]
  Activity: 118 uEq/min
Canis familiaris [2]
  Activity: 44 uEq/min
Canis familiaris [11]
  Activity: 29 uEq/min
Canis familiaris [3]
  Activity: 2 mL/min

## CC(=O)C(=Cc1cc(Cl)ccc1OCC(=O)O)C(C)=O
Canis familiaris [1]
  Activity: 94 uEq/min
Canis familiaris [2]
  Activity: 20 uEq/min
Canis familiaris [3]
  Activity: 2 mL/min

## CSC(c1ccc(OCC(=O)O)c(Cl)c1Cl)C(C(C)=O)C(C)=O (stereo unspecified)
Canis familiaris [7]
  Activity: 571 uEq/min
Canis familiaris [8]
  Activity: 78 uEq/min
Canis familiaris [10]
  Activity: 565 uEq/min
Canis familiaris [9]
  Activity: 6 mL/min

## CCC(=O)C(=Cc1ccc(OCC(=O)O)c(Cl)c1Cl)C(=O)CC
Canis familiaris [7]
  Activity: 676 uEq/min
Canis familiaris [8]
  Activity: 68 uEq/min
Canis familiaris [9]
  Activity: 7 mL/min

## CC(=O)C(C(C)=O)C(SCCO)c1ccc(OCC(=O)O)c(Cl)c1Cl (stereo unspecified)
Canis familiaris [7]
  Activity: 405 uEq/min
Canis familiaris [8]
  Activity: 80 uEq/min
Canis familiaris [10]
  Activity: 447 uEq/min
Canis familiaris [9]
  Activity: 5 mL/min

## CCC(=O)/C(=C/c1ccc(OCC(=O)O)c(Cl)c1Cl)C(C)=O
Canis familiaris [7]
  Activity: 2025 uEq/min
Canis familiaris [8]
  Activity: 13 uEq/min
Canis familiaris [10]
  Activity: 1936 uEq/min
Canis familiaris [9]
  Activity: 16 mL/min

## CC(=O)C(=Cc1cc(OCC(=O)O)ccc1Cl)C(C)=O
Canis familiaris [6]
  Activity: 1 mL/min

## CC(=O)C(=Cc1ccc(OCC(=O)O)c(Cl)c1Cl)C(C)=O
Canis familiaris [8]
  Activity: 104 uEq/min
Canis familiaris [9]
  Activity: 19 mL/min
Canis familiaris [21]
  Activity: 984 uEq/min
Canis familiaris [22]
  Activity: 87 uEq/min
Canis familiaris [24]
  Activity: 9 mL/min
Canis familiaris [17]
  Activity: 492 mL
Canis familiaris [18]
  Activity: 7 milliequivalent
Canis familiaris [29]
  Activity: 762 mL
Canis familiaris [20]
  Activity: 30 milliequivalent
Canis familiaris [30]
  Activity: 6 milliequivalent
